KCNQ1 act = potentiates or activates the human KCNQ1 potassium channel; P51787; CHO-K1 KCNQ1, thallium flux FluxOR fluorescence; active compounds read high; B-score at 10 µM; hit rate 0.35% among 310,000; AID 2648;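 active = fluorescence ratio B-score, a plate-corrected score, at least three library SD, with initial intensity B-score within 5 SD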
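Schedule – 37 °C overnight plating, 90-min dark dye load, 20-min compound pretreatment · System – stable KCNQ1 CHO-K1 line · Probe or stimulus – thallium- and potassium-containing depolarizing buffer · Measured by – kinetic FluxOR fluorescence, 10 s baseline plus 110 s post-stimulus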
KCNK3 block = human KCNK3 channel inhibition, primary screen. O14649. CHO-KCNK3 thallium flux, FluxOR fluorescence; active compounds read low. B-score at 10 µM. hit rate 0.84% among 340,000. AID 602410;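 active = B-score under library mean minus 4 SD, starting fluorescence ratio at most library mean plus 5 SD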;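 also: more negative B-score means stronger inhibition of thallium flux through KCNK3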
KCNQ1 block = blocks the human KCNQ1 potassium channel; CHO-K1 KCNQ1, FluxOR thallium flux fluorescence; active compounds read high; B-score at 10 µM; hit rate 1.3% among 310,000;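 active = compounds whose thallium flux B-score, printed positive for inhibition, exceeds three library SD while starting fluorescence stays within three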;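 also: channel opened by potassium depolarization with thallium stimulus after 20 min compound exposure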
Kir21 inh = Kir2.1 (mouse) channel inhibition; P35561; HEK293-Kir2.1, FluxOR thallium flux fluorescence; active compounds read low; B-score at 10 µM; hit rate 0.85% among 310,000; AID 1672;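 active = fluorescence ratio B-score at or below minus 3 SD of library scores, with starting-brightness B-score within 2 SD, cut at about -4.2 in these data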;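 also: channel flux triggered by added potassium and thallium sulfate stimulus; B-score of peak minus minimum fluorescence over baseline after thallium stimulus; more negative B-score means stronger Kir2.1 block with less thallium influx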
hERG protect = compounds protecting human hERG from proarrhythmic drug block; Q12809; CHO-hERG, FluxOR thallium flux, dofetilide IC70 present; activation (rescue from dofetilide block), less the hit threshold, % at 10 µM; hit rate 0.51% among 310,000;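 active = activation above the mean of controls blocked by dofetilide plus 5 SD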;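 also: thallium influx through hERG after potassium depolarization seen as dye fluorescence rise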
KCNK9 block = human KCNK9 channel inhibition; Q9NPC2; HEK293 KCNK9, FluxOR thallium flux fluorescence; active compounds read low; B-score at 10 µM; hit rate 1.2% among 310,000;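 active = ratio B-score over 3 SD below the library mean, with starting fluorescence within 5 SD of its mean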;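 also: negative B-score means less thallium flux so channel inhibition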
Target sequence (Q9NPC2 whole entry, looked up): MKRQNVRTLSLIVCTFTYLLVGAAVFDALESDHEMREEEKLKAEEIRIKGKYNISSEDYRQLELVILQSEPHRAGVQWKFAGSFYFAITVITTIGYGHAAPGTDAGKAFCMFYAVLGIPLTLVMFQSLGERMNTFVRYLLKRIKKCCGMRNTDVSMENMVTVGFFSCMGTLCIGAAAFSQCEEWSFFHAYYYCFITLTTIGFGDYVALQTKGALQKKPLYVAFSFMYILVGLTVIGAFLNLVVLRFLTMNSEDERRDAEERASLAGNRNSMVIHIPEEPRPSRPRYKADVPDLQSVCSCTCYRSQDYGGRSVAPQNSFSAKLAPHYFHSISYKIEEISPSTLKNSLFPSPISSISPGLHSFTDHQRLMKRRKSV
KCNK9 inh conf = human KCNK9 inhibitor confirmation | shares compounds with KCNK9 block | HEK293 KCNK9 cells, FluxOR thallium flux fluorescence | inhibition, % at 10 µM | hit rate 43% among 4,900 | AID 492992;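 active = thallium signal inhibited by more than 5 SD of the compound-free buffer control wells, on both duplicate plates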;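 also: 0% = assay buffer control wells without compound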
Kir2-1 spec = selectivity of KCNK9 modulators against mouse Kir2.1. shares compounds with KCNK9 block. Kir2.1 cells, FluxOR thallium flux fluorescence. inhibition, % at 10 µM. hit rate 4% among 4,900;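 active = thallium signal drop more than 5 SD beyond the mean of the no-compound control wells, seen in both duplicate plates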;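 also: signal is fluorescence rise after thallium addition divided by baseline fluorescence; plate controls were assay buffer only for no effect and full block by chlorpromazine control for full effect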
KCNK9 uninduced = second check of KCNK9 modulator effects in non-induced HEK293 cells; shares compounds with KCNK9 block; hit rate 40% among 4,900; inhibition, % at 10 µM; FluxOR thallium flux; AID 492997;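 active = thallium signal drop beyond 5 SD of the untreated control mean, on both duplicate plates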;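 also: plate controls were buffer only IC0 wells for no effect and SID17386958 at its maximal inhibitory level for full effect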
Numbers without * were called inactive; i = inactive; . = not tested or not shown. Rows were chosen to be rich in hits. Some 3.8% of all compounds tested hit in one or more screens of this group.

SMILES | KCNQ1 act | KCNK3 block | KCNQ1 block | Kir21 inh | hERG protect | KCNK9 block | KCNK9 inh conf | Kir2-1 spec | KCNK9 uninduced
CCOC(=O)C1(Cc2ccccc2)CCN(Cc2ccc3cc(NC(C)=O)ccc3n2)CC1 | i | i | i | -2.9 | -14 | i | . | . | .
Nc1c(C(=O)N/N=C/c2cccnc2)oc2nc(-c3ccccc3)cc(-c3ccco3)c12 | i | i | 6* | 1.2 | -14 | -11* | i | i | 31%*
CCCCNC(=O)c1onc(CSc2ccc(C(C)C)cc2)c1C(=O)O | i | i | i | 0.2 | -13 | i | i | i | i
CCn1c(SCC(O)c2ccccc2)nnc1-c1ccccc1 (centres undefined) | i | i | i | 0.28 | -8 | i | . | . | .
COc1ccc(C(=O)N2CCC(C(=O)NC3CC3)CC2)cc1 | i | i | i | -0.41 | -2 | i | . | . | .
CC(C)NC(=O)c1onc(CSc2ccc(Cl)cc2)c1C(=O)NC(C)C | i | i | i | -0.38 | -8 | i | i | i | i
O=C(NCC1CCCO1)c1csc(Nc2cccc3ccccc23)n1 (centres undefined) | i | i | i | 2.3 | -7 | -9.2* | 42%* | i | i
Cc1cc(/C=C2\C(=N)N3C(SCc4ccccc4)=NSC3=NC2=O)c(C)n1Cc1ccccc1 | i | i | i | -0.86 | -5 | i | . | . | .
COC1C(CO)OC(n2c3c(Cl)cccc3c3c4c(c5c6cccc(Cl)c6[nH]c5c32)C(=O)NC4=O)C(O)C1O (centres undefined) | . | i | . | . | . | . | . | . | .
Cc1cccc(CN2C(=O)[C@H]3Cc4c([nH]c5ccccc45)C(C)(C)N3C2=O)c1 | i | i | i | -1 | -19 | i | i | i | i
CCn1c(SCC(=O)Nc2nc3ccccc3s2)nc2c(c1=O)SC(C)C2 (centres undefined) | i | . | i | 1.9 | -7 | i | . | . | .
Nc1ncnc2c1ncn2[C@@H]1O[C@H](CNC(=O)[C@H]2CCC(=O)N2)[C@@H](O)[C@H]1O | . | i | . | . | . | . | . | . | .
O=C(Nc1ccc2c(c1)N(S(=O)(=O)c1cccs1)CCC2)c1c(F)cccc1Cl | i | i | i | -0.15 | -13 | -11* | i | i | 36%*
N#C/C(=C\c1cccnc1)C(=O)Nc1ccc(O)cc1F | i | i | i | -0.32 | -9 | i | . | . | .
N#Cc1cc([N+](=O)[O-])ccc1N1CCCC1 | i | i | i | -1.1 | -2 | i | . | . | .
O=C(NNC(=O)c1cc(Cl)ccc1[N+](=O)[O-])c1csc(N2CCOCC2)n1 | i | i | i | 0.46 | -9 | i | . | . | .
O=C(O)C(SC(C(=O)O)c1ccccc1)c1ccccc1 (centres undefined) | . | i | . | . | . | . | . | . | .
C/C(C/C(C)=C1/SC(=S)NC1=O)=C1\SC(=S)NC1=O | . | i | . | . | . | . | . | . | .
Cc1cc(C(=O)N2CCN(C(c3ccccc3)c3ccccc3)CC2)on1 | i | i | i | 0.17 | -11 | i | . | . | .
O=C(CSc1nc(N2CCCCC2)nc(N2CCCCC2)n1)N1CCN(c2ccccc2)CC1 | i | i | i | 1.5 | -2 | i | i | i | i
Cc1cccc2c1N(C(=O)c1ccco1)C(C)(C)c1ssc(=S)c1-2 | i | i | i | 0.05 | -7 | i | . | . | .
COc1ccc(-c2nn(-c3ccccc3)cc2CNC(=O)c2cccc([N+](=O)[O-])c2)cc1 | i | i | i | 0.02 | -9 | -11* | 52%* | i | 30%*
Cc1ccc(SCc2c(C#N)c3ccccc3n2C)cc1 | i | -9.9* | i | -6.6* | -4 | -12* | 57%* | i | 46%*
COc1ccccc1CNC(=O)c1cc(-c2ccccc2)nn1CC1CC(c2cccc([N+](=O)[O-])c2)=NO1 (centres undefined) | i | i | i | -1.6 | -8 | -8.7* | 44%* | i | 30%*
O=C(Nc1cccc(S(=O)(=O)N2CCCCC2)c1)c1ccc2c(=O)n3c(nc2c1)CCCCC3 | i | i | i | 2 | -25 | i | . | . | .
SMILES | KCNQ1 act | KCNK3 block | KCNQ1 block | Kir21 inh | hERG protect | KCNK9 block | KCNK9 inh conf | Kir2-1 spec | KCNK9 uninduced
CCOC(=O)/C(=C\Nc1ccc(OC(F)(F)F)cc1)Sc1ncc(C(F)(F)F)cc1Cl | i | i | i | -1.4 | -9 | i | i | i | i
Cc1ccccc1OCC(=O)N1CCc2ccccc2C1 | i | i | i | 0.08 | -6 | i | . | . | .
CC(=O)N1CC(c2ccccc2)C(c2ccc(Cl)cc2)=N1 (centres undefined) | i | i | i | -0.82 | -7 | -9* | i | i | i
O=S(=O)(NC1=NCCC1)c1ccc(F)cc1F | i | i | i | 2.1 | -8 | i | . | . | .
Cc1ccc2c(c1)N(C(=O)c1ccco1)C(C)(C)c1ssc(=S)c1-2 | i | i | i | 0.58 | -1 | -8.3* | 38%* | i | 30%*
Cc1ccc(-c2cc(-c3ccc(F)cc3)c(C#N)c(N)n2)o1 | i | i | i | -2.2 | -12 | i | . | . | .
N/C(=N\c1nc(CSc2ccc(Cl)cc2)cc(=O)[nH]1)Nc1cccc2ccccc12 | i | i | i | 0.01 | -3 | i | i | i | i
O=C(NCc1cn(-c2ccccc2)nc1-c1ccccc1)c1cc([N+](=O)[O-])cc([N+](=O)[O-])c1 | i | i | i | 1.3 | -5 | i | . | . | .
CCOc1cc(C(=O)N2CCN(C/C=C/c3ccccc3)CC2)cc(OCC)c1OCC | i | i | i | -1.5 | -4 | i | i | i | i
CCOc1ccc(-c2nc(C#N)c(N3CCCCCC3)o2)cc1 | i | i | i | -1.9 | -20 | -8.6* | 50%* | i | 40%*
CC1CCC(C(C)C)C(OC(=O)Cn2c(-c3ccccc3)[n+](C)c3ccccc32)C1 (centres undefined) | i | i | i | -7.6* | -25 | -8.8* | 64%* | 74%* | i
O=C1NN(c2ccc(F)c(Cl)c2)C(=O)/C1=C\c1cccc(OC(=O)c2cccs2)c1 | i | i | i | -1.7 | -11 | i | i | i | i
CCOc1ccc(CCNC(=O)C2CC(C)=CCC2C(=O)O)cc1OCC (centres undefined) | i | i | i | 0.69 | -4 | i | . | . | .

Bioassay records deposited in PubChem by Johns Hopkins Ion Channel Center.
